FXIa inh: inhibitors of human coagulation factor XIa; purified FXIa, Boc-Glu-Ala-Arg-AMC fluorogenic substrate; inhibition, % at 5 µM; hit rate 0.14% among 220,000; AID 798;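 active means inhibition of at least 40%; inactive means inhibition below 40%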;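 further: fluorescence of freed AMC excited at 355 nm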
Target sequence (P03951 19-387 limits assumed): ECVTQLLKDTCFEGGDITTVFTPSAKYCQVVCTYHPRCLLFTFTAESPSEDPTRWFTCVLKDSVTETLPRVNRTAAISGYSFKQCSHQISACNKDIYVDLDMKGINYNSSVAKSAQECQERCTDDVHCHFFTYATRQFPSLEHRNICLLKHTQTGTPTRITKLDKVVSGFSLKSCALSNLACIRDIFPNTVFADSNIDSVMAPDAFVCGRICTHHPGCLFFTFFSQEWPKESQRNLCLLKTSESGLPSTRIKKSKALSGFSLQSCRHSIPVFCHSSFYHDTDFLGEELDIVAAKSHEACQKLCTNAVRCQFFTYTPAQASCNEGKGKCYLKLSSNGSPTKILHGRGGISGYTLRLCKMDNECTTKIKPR
Target sequence (P03951 388-625 limits assumed): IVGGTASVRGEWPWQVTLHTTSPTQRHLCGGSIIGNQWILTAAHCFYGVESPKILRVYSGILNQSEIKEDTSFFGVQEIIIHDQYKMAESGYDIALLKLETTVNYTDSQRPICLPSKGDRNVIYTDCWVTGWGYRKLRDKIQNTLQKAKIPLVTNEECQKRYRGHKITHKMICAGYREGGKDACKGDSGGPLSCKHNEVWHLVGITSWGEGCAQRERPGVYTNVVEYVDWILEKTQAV
hK5 inh: blocks human kallikrein 5 protease activity | Q9Y337 | recombinant hK5, fluorogenic AMC substrate cleavage | inhibition, % at 5 µM | hit rate 0.59% among 210,000 | AID 873;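 active means inhibition of 40% or more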
Thrombin inh: blocks human thrombin protease activity; alpha-thrombin, Boc-VPR-AMC fluorogenic substrate cleavage; hit rate 0.26% among 220,000; P00734; inhibition, % at 5 µM;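 active means inhibition at or above 40%; inactive means inhibition below 40%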
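System: human alpha-thrombin protein; Compound dosing: one concentration per compound, 5 µM, with 0.2% DMSO; Timing: reaction at room temperature; Technique: AMC fluorescence, 355/460 nm; Controls: enzyme without compound as high, wells lacking enzyme as low.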
FXIIa inh 1536: factor XIIa (human) inhibition. P00748. inhibition, % at 5 µM. AID 800. hit rate 0.3% among 220,000. purified FXIIa, Boc-QGR-AMC fluorogenic substrate, 2 h; in the data active means inhibition above about 40%
S1P3 antag: antagonists of human S1P3 receptor; Q99500; CHO S1P3 NFAT-BLA reporter, FRET fluorescence, antagonist mode; inhibition, % at 4.98 µM; hit rate 0.27% among 170,000; AID 485;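 active means inhibition above the plate cutoff, the mean inhibition of test wells on that plate plus 3 SD, cut at about 28% in these data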;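 further: cells challenged with S1P at its EC80 of 0.8 µM; blue over green emission ratio from cleaved BLA substrate after 4 h stimulation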
Redox H2O2 prof: compounds producing H2O2 with reducing agent – biochemical, NIH compound library profiling, artefact control for MLSCN library redox annotation, primary screen | DTT-dependent redox cycling H2O2, phenol red/HRP absorbance; 100% = 100 µM peroxide control, 0% = buffer | activation, % at 10 µM | hit rate 0.03% among 200,000 | AID 878;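 active means activation of at least 50% relative to the plate's high and low controls in the primary single-dose screen; inactive means activation below 50%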;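 further: compound incubated with DTT at 0.8 mM final as the reducing agent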
Each line names hits and unclear results; the compound was inactive in the other large screens. Shown are actives, neighbours in structure and some others; about 1.2% of the full set was active somewhere.

N#CC1=C(N)NC(SCc2ccc(Cl)cc2)=C(C#N)C12CCCCC2	none (no result: S1P3 antag)
O=C(Oc1ccc2c3c(c(=O)oc2c1)CCC3)c1ccco1	FXIIa inh 1536 71 (no result: S1P3 antag)
C=C(C)c1cccc(C(C)(C)NC(=O)Nc2ccc(C(C)=O)cc2)c1	hK5 inh 71.8
Cc1ccc(Cn2c(=N)c(C(=O)NCc3ccco3)cc3c(=O)n4ccccc4nc32)cc1	hK5 inh 41
CCOCCCn1cnc2c(c1=O)c1nc3ccccc3nc1n2-c1ccc(C)cc1	none
O=C(CCCN1C(=O)c2cccc3cccc(c23)C1=O)NCc1cccnc1	FXIIa inh 1536 49
c1coc(-c2ccnc3ncnn23)c1	none
CCc1cccc(NC(=O)CCCCCC2NC(=O)NC2C)c1 (stereo not drawn)	none
c1ccc(Nc2ncnc3sc4c(c23)CCC4)cc1	none (no result: S1P3 antag)
COc1ccc(C2=NO[C@@H]3C(=O)N(c4ccc(C)cc4C)C(=O)[C@H]23)cc1OC	none
Nc1nc(COc2ccc(F)cc2Cl)nc(N2CCCCC2)n1	none
CCC(=O)C1=C(N2CCCC2)CC(C)(C)CC1=O	hK5 inh 47.4 (no result: S1P3 antag)
Cc1cc(C)nc(SCc2ccc(C(=O)N/N=C3\CCCC(=O)C3)cc2)n1	none (no result: Thrombin inh)
CO[C@H]1C[C@@H]2CC[C@@H](C)[C@@](O)(O2)C(=O)C(=O)N2CCCC[C@H]2C(=O)O[C@H]([C@H](C)C[C@@H]2CC[C@@H](O)[C@H](OC)C2)CC(=O)[C@H](C)C=C(C)[C@@H](O)[C@@H](OC)C(=O)[C@H](C)C[C@H](C)C=CC=CC=C1C	none (no result: S1P3 antag, Redox H2O2 prof)
CCOCCCn1cnc2c(c1=O)c1nc3ccccc3nc1n2-c1ccccc1	FXIIa inh 1536 54
COc1cccc(NC(=O)COc2ccc(S(=O)(=O)NC(C)C)cc2)c1	hK5 inh 51 (no result: S1P3 antag)
Brc1ccc(-c2csc(N/N=C/c3ccco3)n2)cc1	none
COC(=O)[C@H](CCSC)NS(=O)(=O)c1ccccc1Br	none (no result: S1P3 antag, Redox H2O2 prof)
O=C(O)CN1CCc2ccccc2C1	none
CCn1cc(C(=O)NCc2ccc(Cl)cc2)c(=O)c2cc(S(=O)(=O)N3CCOCC3)ccc21	Thrombin inh 56
O=C(O)Cn1c(SCCOc2ccccc2)nc2ccccc21	hK5 inh 41.9
CC1(C)CC(=O)c2cnc(NC(=O)Cc3ccc(Cl)cc3)nc2C1	hK5 inh 86
CO/N=C/c1ccc(Sc2ccccc2N)c([N+](=O)[O-])c1	FXIIa inh 1536 44 (no result: S1P3 antag)
O=[N+]([O-])c1ccc(Nc2ccc(F)cc2)nc1	hK5 inh 55
Cc1ccc2nc(SCC(=O)Nc3cccc(S(N)(=O)=O)c3)[nH]c2c1	hK5 inh 92.9 (no result: Redox H2O2 prof)
COc1ccc(CCn2c(C)cc(C(=O)CCl)c2C)cc1OC	FXIIa inh 1536 103 (no result: Thrombin inh)
C#CCOCCOCCOCCNc1nc(N2CCN(C(=O)Cn3cc(CC(C)O)nn3)CC2)nc(N2CCN(C(=O)[C@H](C)n3cc(CCCN=C(N)N)nn3)CC2)n1 (stereo partly drawn)	Thrombin inh 40
CCN(CC)S(=O)(=O)c1ccc2c(c1)c(=O)c(C(=O)NCc1ccco1)cn2C	Thrombin inh 62
COc1ccc(C2CC(=O)C(C(c3ccc(O)cc3)C3C(=O)CC(c4ccc(OC)cc4)CC3=O)C(=O)C2)cc1 (stereo not drawn)	hK5 inh 50, FXIIa inh 1536 45 (no result: Redox H2O2 prof)
COc1cc(NS(=O)(=O)c2ccc(Nc3nc(-c4ccccc4)cs3)cc2)nc(OC)n1	none
Clc1ccccc1OCc1nc(-c2ccccn2)no1	hK5 inh 48
Cc1ccc(N2CCN(C(=O)N3CCOCC3)CC2)c(C)c1	none
Cc1ccc(Sc2ncccc2COC(=O)NC(C)C)cc1	none
COc1ccc(-c2cc(-c3nnc(COC(=O)CC4CC5CCC4C5)o3)c3ccccc3n2)cc1OC (stereo not drawn)	FXIIa inh 1536 42
COc1ccc(Oc2ccc3c(C(F)(F)F)cc(C(F)(F)F)nc3n2)cc1	none (no result: S1P3 antag)
O=C(Nc1sc2c(c1C(=O)NCC1CCCO1)CCCC2)c1cccs1 (stereo not drawn)	hK5 inh 54
Cc1nn(CC(=O)Nc2cccnc2)c(=O)c2ccccc12	none
C=C(C)c1cccc(C(C)(C)NC(=O)Nc2ccc(OC)cc2)c1	none
COC(=O)c1c(N2C(=O)[C@H]3[C@@H](C2=O)[C@]2(C(=O)Nc4ccc(C)cc42)N2CCC[C@@H]32)sc(C)c1C	none
Cc1nn(CC(=O)N2CCc3ccccc3C2)c(C)c1[N+](=O)[O-]	FXIIa inh 1536 85.3
O=C(CSc1nnc(-c2ccco2)o1)c1ccc[nH]1	none
O=C(COC(=O)c1ccc(S(=O)(=O)Nc2ccccc2)cc1)NCCC1=CCCCC1	none
CCOC(=O)CSC1=NC(=O)/C(=C\c2ccc(OC(C)=O)cc2)S1	hK5 inh 52.6 (no result: S1P3 antag)
O=C(Nc1ccc(N2CCOCC2)cc1)c1cnsn1	hK5 inh 51.4
COC(=O)c1cc2sc(Cl)cc2n1CC(=O)Nc1cccc(SC)c1	S1P3 antag 59
CC(Nc1ccc(Br)cn1)c1cc(Cl)ccc1O (stereo not drawn)	S1P3 antag 67
CCCOC(=O)Nc1ccc(S(=O)(=O)Nc2ncccn2)cc1	none (no result: Redox H2O2 prof)
O=C(CSc1nc(O)c(C2CCCCC2)c(=O)[nH]1)NCC1CCCO1 (stereo not drawn)	none
N#Cc1c(NC(=O)c2ccccc2)sc2c1CCC2	none (no result: S1P3 antag)
CN1C(=O)C(CC(=O)NCCc2ccccc2)N(NC(=O)c2ccc(Cl)cc2)C1=S (stereo not drawn)	none (no result: Redox H2O2 prof)
C/C(=N\Nc1ccc(Cl)c(C(=O)O)c1)c1cccc([N+](=O)[O-])c1	Thrombin inh 56 (no result: Redox H2O2 prof)
CC1(C)C(=O)Nc2ccccc2N1C(=O)COC(=O)c1cc([N+](=O)[O-])ccc1N	hK5 inh 48.3
O=C(N/N=C/c1ccc2c(c1)OCO2)C1COc2ccccc2O1 (stereo not drawn)	hK5 inh 46 (no result: S1P3 antag)
COc1cc(NC(=O)c2ccco2)c(OC)cc1NC(=O)Nc1cccc(Cl)c1	hK5 inh 46
CCN1C(=O)N(C)[C@@H](c2ccccc2)C(C(=O)OC)=C1C	none (no result: S1P3 antag, Redox H2O2 prof)
O=C(C1=NNCC1c1ccccc1)C1OC1c1ccccc1 (stereo not drawn)	none (no result: Redox H2O2 prof)
CCn1cc(C(=O)NCc2ccccc2OC)c(=O)c2cc(S(=O)(=O)N(C)C)ccc21	none
CCOC(=O)N1CCN(C(=O)c2ccccc2N(C)S(C)(=O)=O)CC1	Thrombin inh 55
Cc1cc(=O)[nH]c(SCC(=O)NCC2CCCO2)n1 (stereo not drawn)	Thrombin inh 41.7 (no result: Redox H2O2 prof)
CCS(=O)(=O)c1ccc(O)c(NC(=O)Nc2ccc(C(C)(C)C)cc2)c1	none (no result: Redox H2O2 prof)
COc1ccc(CNC(=O)c2cc3c(=O)n4ccccc4nc3n(Cc3ccco3)c2=N)cc1	none (no result: FXIa inh, hK5 inh, Thrombin inh, FXIIa inh 1536)
COc1ccc(OCCCc2c(C)n[nH]c2C)cc1	hK5 inh 54.7 (no result: S1P3 antag)
CC(Sc1nncn1C)C(=O)NCc1ccc2c(c1)OCO2 (stereo not drawn)	Thrombin inh 77.2

Screening data deposited in PubChem BioAssay by several laboratories.
